System: MS2 coat protein
Test: apparent Kd, MS2 coat protein; higher = weaker binding; RNA-MaP array; FMN 200 µM where present
Summary of the method: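 Green signal was scaled to red-channel RNA signal and control-cluster median Fmax, and the apparent Kd was taken as the median of filtered per-cluster binding-curve fits. The binding series used SNAP-549-labelled MS2 coat protein from 0.7 or 1.5 nM, doubling to 3 µM, on designs transcribed by stalled E. coli RNA polymerase on Illumina sequencing-chip clusters. Each series ran without and then with constant ligand in 100 mM Tris-HCl pH 7.5, 80 mM KCl, 4 mM MgCl2, BSA, DTT, yeast tRNA and Tween-20.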

[1] = designed as: OFF switch for flavin mononucleotide, no ligand
[2] = ligand present: flavin mononucleotide, designed as: OFF switch for flavin mononucleotide
[3] = designed as: ON switch for flavin mononucleotide, no ligand
[4] = ligand present: flavin mononucleotide, designed as: ON switch for flavin mononucleotide

| Sequence | apparent Kd [1] | apparent Kd [2] | apparent Kd [3] | apparent Kd [4] |
| --- | --- | --- | --- | --- |
| UGUAUGGACAGAGGAUAUACGUGCUAGAGAUACUAGCAAAUAAUCCUUACAUGAGGAUCACCCAUGUAGAAGGCUGUCCAUACU | 0.0201 µM | 0.0465 µM |  |  |
| UGUCAGAUGGUAGGAUAUUCAUAUCGAGUGACCCUUUCAUAACAUGAGGAUCACCCAUGUCGGUGGGAGAAGGGCCGUAUGGUG | 0.0298 µM | 0.0303 µM |  |  |
| UGUCAUUUACAGAAGGGUAGUUGGGUUUUACAUGAGGAUCACCCAUGUUUUACAGGAUAUGUGUUUUGUUACUAUUAAAGUUCA | 0.0665 µM | 0.123 µM |  |  |
| UGUCCAUAGCAGAAGGCAUGUCAAAAGACAUGAGGAUCACCCAUGUAAACAUGAGGAUAUGCUAUGGACUAAGAGCGAAAGCUC | 0.00857 µM | 0.00566 µM |  |  |
| UGUCGGAGCAGAGGAUAUUACAUGAGGAUCACCCAUGUAUGAACCAAUAGCUGAAAACAGCAAUGUAAGAAGGCUGCUCCGACA | 0.0115 µM | 0.176 µM |  |  |
| UGUCGGAGCAGAGGAUAUUACAUGAGGAUCACCCAUGUAUGAACCAAUAGCUGGAAACAGCAAUGUAAGAAGGCUGCUCGGACA | 0.0126 µM | 0.187 µM |  |  |
| UGUCGGAGCAGAGGAUAUUACAUGAGGAUCACCCAUGUAUGAACCAAUAGCUGGUAACAGCAAUGUAAGAAGGCUGCUCCGACA | 0.0141 µM | 0.176 µM |  |  |
| UGUGCGUAUGUGAGGAUAUGCUGGUCCUUGGAUCGGCAGAAGGCACAUGAGGAUCACCCAUGUGGUGUCGUACU | 0.483 µM | 0.0266 µM |  |  |
| UGUGCGUAUGUGAGGAUAUGCUGGUCCUUGGAUCGGCAGAAGGCACAUGAGGAUCACCCAUGUGGUGUCGUUCC | 0.144 µM | 0.0578 µM |  |  |
| UGUGCGUUGAUCUUCGAUCGGAGUACAUGAGGAUCACCCAUGUAGGAUAUUCAAAGACGCAGAUAGAAGAAGGACAUCGGUUUA | 0.0119 µM | 0.0111 µM |  |  |
| UGUGCGUUGAUCUUCGAUCGGUGUACAUGAGGAUCACCCAUGUAGGAUAUUCAAAGACGCAGAUAGGAGAAGGACAUUGGUUUU | 0.0168 µM | 0.02 µM |  |  |
| UGUGGCGGUCAGAAGGCAACGUUGACAUGAGGAUCACCCAUGUUACCCUUGAGGAUAUGGCGGGCCUCACGUCGGUGGUAAUGA |  |  | 0.0938 µM | 0.0233 µM |
| UGUGUGAGACAGGAUAUGCUGGUUGUGUGGCGGGUAGAAGGGUCUACAUGAGGAUCACCCAUGUGGCCGGUUGG | 0.022 µM | 0.0228 µM |  |  |
| UGUGUUAUCGGAGGAUAUCGAUAUCAAACAUGAGGAUCACCCAUGUUGAGGAUCACCCAUGUCCACGAGAAGGCCGGCGUAGUG |  |  | 0.0181 µM | 0.0183 µM |
| UGUUAAUUGUAGAAGGGUGACAUGAGGAUCACCCAUGUUCACAUGCGAUUUACGGCGCAUGUUCCACAGGAUAUACAGUUGAGU |  |  | 0.556 µM | 0.0978 µM |
| UGUUCUAUGUAGAAGGCCCAUAUCUGUACUUAGGGAGGAUAUACAUGAGGAUCACCCAUGUGUAGAGCUGGUGGACUGGACAGC | 0.0209 µM | 0.0325 µM |  |  |
| UGUUGAUAGCAGAAGGACAUGAGGAUCACCCAUGUAAGGUUACAAAUACAUGUAGGAUAUGCUAUUGACUAAGAGUGAGCGUUC | 0.0434 µM | 0.565 µM |  |  |
| UGUUGUAUUACAGGAUAUCUAUGAUUUUAAUUUAGAGAAGGGUAUUCACAUGAGGAUCACCCAUGUAUAUACGAGGAAGUUGUG |  |  | 0.0512 µM | 0.0589 µM |
| UGUUGUAUUACAGGAUAUCUAUUAGUUUUAGUUAGAGAAGGGUAUUCACAUGAGGAUCACCCAUGUAUAUACGAGGAAGUUGUG |  |  | 0.0441 µM | 0.0491 µM |
| UGUUGUUCAGGAUAUGAUGUCUUAUACAUGAGGAUCACCCAUGUGGGUCCUGAUUUGGCGUCAGAAGGGAAUGUUG | 0.551 µM | 0.569 µM |  |  |
| UGUUUGGGAGGAUAUCCAAUAUAUGACAUGAGGAUCACCCAUGUUUCCACUCGUACCUCCGGAGAAGGCCCUGCGU | 0.0247 µM | 0.022 µM |  |  |
| UGUUUUCAUGUAGGAUAUGCUUGUCGUAGAUACGCAGAAGGACAUGAGGAUCACCCAUGUUAAAGCGUCAGAGUAUAGAUUCUU | 0.0179 µM | 0.0456 µM |  |  |
| UGUUUUCAUGUAGGAUAUGCUUGUCGUAGAUACGCAGAAGGACAUGAGGAUCACCCAUGUUAAUGCGACAGAGUAUAGAUUCUU | 0.0153 µM | 0.0206 µM |  |  |
| UUAAAUCAUGUAGGAUAUGCAUGGCGAAGCUACGCAGAAGGACAUGAGGAUCACCCAUGUUAAAGCUACCGAGUUCGGUGGCAA | 0.116 µM | 0.156 µM |  |  |
| UUAAAUCAUGUAGGAUAUGCAUGGCGAAGCUACGCAGAAGGACAUGAGGAUCACCCAUGUUAUACCUACCCAGUUCGGUGGGAA | 0.081 µM | 0.241 µM |  |  |
| UUAAAUCAUGUAGGAUAUGCAUGGCGAAGCUACGCAGAAGGACAUGAGGAUCACCCAUGUUAUAGCUACCCAGUUAGGUGGCAA | 0.0822 µM | 0.189 µM |  |  |
| UUAAAUCAUGUAGGAUAUGCAUGGCGAAGCUACGCAGAAGGACAUGAGGAUCACCCAUGUUAUAGCUACCCGUUACGGUGGCAA | 0.0891 µM | 0.239 µM |  |  |
| UUAAAUCGAAACAUGAGGAUCACCCAUGUGUUGUGGUUAAUAUAGGAUAUGUGUAUACUUUUAUGACAGAAGGAUGAUGAUACU |  |  | 0.0162 µM | 0.0132 µM |

| Sequence | apparent Kd [1] | apparent Kd [2] | apparent Kd [3] | apparent Kd [4] |
| --- | --- | --- | --- | --- |
| UUAAUGUGAGGAUAUCAAGUGUGAUAGAGUAAUGGUAAAUAUGAGAAGGCACAUGAGGAUCACCCAUGUUCUUC | 0.0157 µM | 0.0174 µM |  |  |
| UUAAUGUGAGGAUAUCAGGUGUGCUAGAGUACUGGUACAUCUGAGAAGGCACAUGAGGAUCACCCAUGUUCUUC | 0.0369 µM | 0.11 µM |  |  |
| UUAAUUAAUUAAUUCGUCAAUUACAUGAGGAUCACCCAUGUAUAGGAUAUGCAGUGGAAUACACUGCAGAAGGAUACAUAGACG | 0.0226 µM | 0.0415 µM |  |  |
| UUAAUUAUACAAGGAUAUCUAUCCUUAUCAAGACUUACAUGAGGAUCACCCAUGUUAAUAUAAUUAGAGAAGGUGUAAAUACAG |  |  | 0.0174 µM | 0.0241 µM |
| UUAAUUCGAAACAUGAGGAUCACCCAUGUGUUGUGGUUAAUAUAGGAUAUGUGGAUACUUUUUUGACAGAAGGAUGAUGGUACU |  |  | 0.0133 µM | 0.0116 µM |
| UUAAUUUGAGGAUAUACAUUUAACCACAUGAGGAUCACCCAUGUAAUAUCAUGUAUUUGUGUAGAAGGCAGAAUGC | 0.0188 µM | 0.0175 µM |  |  |
| UUACAGUGCGGGUAGGAUAUGUAGGGUGGUACAUGAGGAUCACCCAUGUAUCCACCCUUCGACCGGCAGAAGGGCCUAUCACUGC |  |  | 0.0159 µM | 0.0136 µM |
| UUACAUACAAAGGUACAUGAGGAUCACCCAUGUUUGUUGGGAAGAAGGGUAACAGUACUACACAUACAGGAUAUUUCACAAAUA |  |  | 0.0868 µM | 0.0564 µM |
| UUACCACAUGAGGAUCACCCAUGUCAGGAUAUACUAUUAACUACAUUUUCUUAUUUUAGUAGAAGGGACACUUU | 0.026 µM | 0.0231 µM |  |  |
| UUACCUCAUGAGAAGGACAUGAGGAUCACCCAUGUAGGAUAUCGUGGGACACUGGAAUUGAAUCUUCGGAUUCAAUAACUGUAU |  |  | 0.349 µM | 0.0262 µM |
| UUACCUCAUGAGAAGGACAUGAGGAUCACCCAUGUAGGAUAUCGUGGGAGACUGGUAUUGAAUCUUCGGAUUCAAUACCAGUCU |  |  | 0.375 µM | 0.0297 µM |
| UUACUACAUGUAGGAUAUGCGUGGCGAAGCUAUGCAGAAGGACAUGAGGAUCACCCAUGUUUUAGCGUCUGCGUACAGAUGCGU | 0.019 µM | 0.0284 µM |  |  |
| UUACUAUAACAGAAGGGUAGAUAGUAUAUAGAUGCAGGAUAUGUUACAUGAGGAUCACCCAUGUUUCACCCACAUGAGGAUCAC | 0.032 µM | 0.0703 µM |  |  |
| UUACUCAUGUAAGGAUAUGCAGCCGCUUCGGCUGCAGAAGGUACUAUAAUACAUGAGGAUCACCCAUGUCUUUUUAAUUUAGAC |  |  | 0.0827 µM | 0.0365 µM |
| UUACUCAUGUAAGGAUAUGCAGCCGUUUCGGCUGCAGAAGGUACUAUAAUACAUGAGGAUCACCCAUGUCUAUAAACUAAAGAC |  |  | 0.0843 µM | 0.0457 µM |
| UUACUUCAUGAGAAGGACAUGAGGAUCACCCAUGUAGGAUAUCGUGGGAGACUGGUAUUGAAUCUUCGGAUUCAAUACCUGUCU |  |  | 0.0597 µM | 0.0093 µM |
| UUAGAGGAUUAAGGAUAUGCAGAGAGAUCAUGCGCGUCGCGCACAUGAGGAUCACCCAUGUAAGAGCAGAAGGUAACUAUGAUC | 0.0199 µM | 0.0184 µM |  |  |
| UUAGUCAUGUAAGGAUAUCCGAUGCGAAGCGUUGGAGAAGGUACAUGAGGAUCACCCAUGUUCUGCGUCUGAGUACAGAUGCUA | 0.494 µM | 0.174 µM |  |  |
| UUAUAAAAUAAAGGAUAUUCAUACCGGAAACGGACAUGAGGAUCACCCAUGUGGCGAAAGCCUUGGGAGAAGGUUAAAAUAUAU |  |  | 0.441 µM | 0.317 µM |
| UUAUAAAGAGUGAGGAUAUGCUGGUCCUUGGAUCAGCAGAAGGCACAUGAGGAUCACCCAUGUAAAAUAAUAUU | 0.0284 µM | 0.0413 µM |  |  |
| UUAUAAAGUGUGAGGAUAUGCUGGUCCUUGGAUCAGCAGAAGGCACAUGAGGAUCACCCAUGUAAUAUAUUUUU | 0.0898 µM | 0.309 µM |  |  |
| UUAUACGUUGAGGAUAUGCGACUGUUUUAAGUUGUAGAAGGCGAUACAUGAGGAUCACCCAUGUUUAUGGGCAU | 0.24 µM | 0.327 µM |  |  |
| UUAUAUAGUGUGAGGAUAUGCUGGUCCUUGGAUCAGCAGAAGGCACAUGAGGAUCACCCAUGUAGUUAAAUUUA | 0.0344 µM | 0.134 µM |  |  |
| UUAUAUAUAUAAGGAUAUGUAUAUCCAACAUGAGGAUCACCCAUGUUGAGGAUCACCCAUGUAAAGCAGAAGGUAUAUAUAAAU |  |  | 0.0428 µM | 0.0264 µM |
| UUAUUAUAUGUAGGAUAUGCAUAUUAUCAUUGUGCAGAAGGACAUGAGGAUCACCCAUGUAUAUUAUUAUUAUAUAUUAUAUAU | 0.0175 µM | 0.0185 µM |  |  |
| UUAUUAUAUGUAGGAUAUGCAUAUUAUUAUUAUGCAGAAGGACAUGAGGAUCACCCAUGUAUGUUGUUAUUAUAUAUUAUAUAU | 0.0252 µM | 0.0345 µM |  |  |
| UUAUUAUAUGUAGGAUAUGCAUAUUGUUAUUAUGCAGAAGGACAUGAGGAUCACCCAUGUAUAUUAUUAUUAUAUAUUAUAUAU | 0.0294 µM | 0.0488 µM |  |  |

Reference: the EternaBench riboswitch data
